Measurements published in ChEMBL document CHEMBL3352245, “Discovery of a series of aryl-N-(3-(alkylamino)-5-(trifluoromethyl)phenyl)benzamides as TRPA1 antagonists” (Bioorg Med Chem Lett, 2014).
Converted amounts (≈) assume the structure as drawn.

Legend:
Plasma = experiment: Fraction unbound in human plasma at 10 uM by equilibrium dialysis method; format: ADME, cell-free
Summary of the method: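 Test compound at 10 μM in human plasma. Binding is measured by equilibrium dialysis.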

[1] = Thermodynamic solubility of the compound in buffer at pH 7.4 by HPLC/UV detection method; format: physicochemical; details: read-out: Therm_solubility
Summary of the method: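 Thermodynamic solubility in pH 7.4 buffer. Dissolved compound is quantified by HPLC with UV detection.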

[2] = target: Transient receptor potential cation channel subfamily A member 1 (Homo sapiens, UniProt O75762); experiment: Antagonist activity at human TRPA1 expressed in HEK293-TREx cells assessed as change in calcium level by Fluo-4NW assay; format: cell-based
Summary of the method: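 Human receptor; values are means of at least 2 experiments, with replicate error within 20% of value.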

[3] = Intrinsic clearance in human liver microsomes at 1 uM in presence of NADPH; format: ADME; details: read-out: CLH
Summary of the method: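 Incubated with human liver microsomes at 1 mg/mL protein plus NADPH. Test compound at 1 μM.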

[4] = Apparent permeability from apical to basolateral across human Caco2 cells at pH 7.4 at 10 uM by Transwell assay; format: ADME, cell-based; details: Caco-2, pH 7.4
Summary of the method: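 Caco-2 monolayer in a Transwell format. Compound at 10 μM is applied apically and apical-to-basolateral apparent permeability is measured at pH 7.4.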

CYP2D6 = CYP2D6 (Homo sapiens, UniProt P10635); experiment: Time-dependent inhibition of CYP2D6 in human liver microsomes at 10 uM by LC-MS/MS analysis; format: ADME
Summary of the method: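 IC50-shift screen for time-dependent inhibition in human liver microsomes with test compound at 10 μM. The panel also covered 1A2, 2C9 and 3A4.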

Cytochrome P450 1A2 = target: T1, Cytochrome P450 1A2 (Homo sapiens, UniProt P05177); experiment: Competitive inhibition of CYP1A2 in human liver microsomes by LC-MS/MS analysis; format: ADME
T1 sequence (P05177 whole entry): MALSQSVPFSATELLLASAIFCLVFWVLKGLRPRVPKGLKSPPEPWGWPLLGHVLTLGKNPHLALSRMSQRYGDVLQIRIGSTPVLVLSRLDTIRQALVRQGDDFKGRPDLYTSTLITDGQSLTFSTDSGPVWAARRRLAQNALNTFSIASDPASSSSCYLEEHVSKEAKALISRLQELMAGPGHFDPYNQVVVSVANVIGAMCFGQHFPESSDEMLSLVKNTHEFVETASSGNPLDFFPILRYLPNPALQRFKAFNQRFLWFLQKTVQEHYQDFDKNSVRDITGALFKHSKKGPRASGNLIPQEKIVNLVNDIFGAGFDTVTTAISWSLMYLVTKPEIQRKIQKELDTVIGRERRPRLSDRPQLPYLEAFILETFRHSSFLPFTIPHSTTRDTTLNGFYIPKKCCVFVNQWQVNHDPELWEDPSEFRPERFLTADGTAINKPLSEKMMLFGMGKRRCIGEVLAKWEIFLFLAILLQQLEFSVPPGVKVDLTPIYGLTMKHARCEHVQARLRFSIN
Summary of the method: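 Competitive inhibition screen in human liver microsomes using standard probe substrates. Metabolites are detected by LC-MS/MS. The panel also covered 2C9, 2C19, 2D6 and 3A4.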

Sequence of Transient receptor potential cation channel subfamily A member 1 (O75762 whole entry): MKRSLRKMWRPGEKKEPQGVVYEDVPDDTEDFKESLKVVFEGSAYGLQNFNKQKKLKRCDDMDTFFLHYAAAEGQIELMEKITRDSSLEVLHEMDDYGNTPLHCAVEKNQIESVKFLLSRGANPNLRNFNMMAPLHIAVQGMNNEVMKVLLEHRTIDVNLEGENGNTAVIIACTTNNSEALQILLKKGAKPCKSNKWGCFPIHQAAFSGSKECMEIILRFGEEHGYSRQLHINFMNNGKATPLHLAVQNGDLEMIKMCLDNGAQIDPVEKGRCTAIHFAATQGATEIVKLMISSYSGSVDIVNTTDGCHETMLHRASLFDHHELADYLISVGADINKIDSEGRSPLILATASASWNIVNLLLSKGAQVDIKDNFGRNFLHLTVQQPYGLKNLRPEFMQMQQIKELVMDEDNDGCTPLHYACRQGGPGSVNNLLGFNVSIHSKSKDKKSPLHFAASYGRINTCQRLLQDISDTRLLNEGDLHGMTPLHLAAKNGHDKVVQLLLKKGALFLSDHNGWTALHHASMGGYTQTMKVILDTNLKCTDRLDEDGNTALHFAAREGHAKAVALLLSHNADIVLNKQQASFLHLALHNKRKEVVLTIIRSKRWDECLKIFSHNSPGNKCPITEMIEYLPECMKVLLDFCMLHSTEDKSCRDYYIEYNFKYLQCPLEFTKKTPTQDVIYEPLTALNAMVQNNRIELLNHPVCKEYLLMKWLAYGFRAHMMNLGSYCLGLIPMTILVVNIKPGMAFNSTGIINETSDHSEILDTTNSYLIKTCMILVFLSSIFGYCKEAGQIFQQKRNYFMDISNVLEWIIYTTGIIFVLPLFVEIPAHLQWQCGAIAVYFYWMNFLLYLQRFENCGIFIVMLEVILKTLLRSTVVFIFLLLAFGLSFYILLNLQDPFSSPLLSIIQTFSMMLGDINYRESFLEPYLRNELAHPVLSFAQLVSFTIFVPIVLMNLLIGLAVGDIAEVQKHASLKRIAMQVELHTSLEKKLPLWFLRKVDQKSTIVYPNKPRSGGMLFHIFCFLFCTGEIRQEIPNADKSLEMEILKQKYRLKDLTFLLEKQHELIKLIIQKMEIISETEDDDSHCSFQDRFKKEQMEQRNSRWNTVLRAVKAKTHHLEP
Sequence of CYP2D6 (P10635 whole entry): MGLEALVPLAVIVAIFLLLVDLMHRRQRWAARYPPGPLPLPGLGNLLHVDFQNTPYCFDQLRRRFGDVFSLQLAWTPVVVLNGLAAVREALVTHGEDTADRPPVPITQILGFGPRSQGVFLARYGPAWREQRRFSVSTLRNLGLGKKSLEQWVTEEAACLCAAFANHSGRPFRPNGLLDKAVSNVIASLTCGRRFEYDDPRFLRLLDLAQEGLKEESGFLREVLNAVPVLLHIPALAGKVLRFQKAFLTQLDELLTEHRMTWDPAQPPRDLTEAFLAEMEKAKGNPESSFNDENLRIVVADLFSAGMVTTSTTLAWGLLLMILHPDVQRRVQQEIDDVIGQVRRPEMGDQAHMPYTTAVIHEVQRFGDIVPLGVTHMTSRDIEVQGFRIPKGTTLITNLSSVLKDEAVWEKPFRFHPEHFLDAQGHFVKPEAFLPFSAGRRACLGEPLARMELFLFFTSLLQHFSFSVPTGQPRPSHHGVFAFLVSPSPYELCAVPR

`CC(C)Nc1cc(NC(=O)c2c(F)cccc2F)cc(C(F)(F)F)c1` gave a Fu (Plasma) of under 1%, a solubility thermodynamic [1] of 1 µM (≈ 0.358 µg/mL) and an IC50 [2] of 0.091 µM. The microsomal CLint at 1 µM [3] was 73 µL/min/mg and the Papp A→B at 10 µM [4] was 69 nm/s.
With `O=C(Nc1cc(NCc2cccs2)cc(C(F)(F)F)c1)c1cccs1` the IC50 [2] was 2.7 µM.
Molecule `O=C(Nc1cc(NCc2ccccc2)cc(C(F)(F)F)c1)c1cccs1` has an IC50 [2] of 2.9 µM.
For `O=C(Nc1cc(NCCc2ccccc2)cc(C(F)(F)F)c1)c1cccs1`, the IC50 [2] was 3.9 µM.
For `COC(=O)Nc1cc(NC(=O)c2cccs2)cc(C(F)(F)F)c1`, the IC50 [2] was 2.3 µM.
For `CCCN(CCC)c1cc(NC(=O)c2cccs2)cc(C(F)(F)F)c1`, the IC50 [2] was over 32 µM.
With `CC(C)C(C)Nc1cc(NC(=O)c2cccs2)cc(C(F)(F)F)c1` (stereo not given) the IC50 [2] was 1.3 µM.
`CC(C)CNc1cc(NC(=O)c2cccs2)cc(C(F)(F)F)c1` showed an IC50 [2] of 0.79 µM.
Work on `CCCNc1cc(NC(=O)c2cccs2)cc(C(F)(F)F)c1` yielded an IC50 [2] of 0.39 µM.
In the case of `CC(C)Nc1cc(NC(=O)c2cccs2)cc(C(F)(F)F)c1`, the IC50 [2] is reported as 0.29 µM.
In the case of `CCCNc1cc(NC(=O)c2ccccc2)cc(C(F)(F)F)c1`, the inhibition at 10 µM (CYP2D6) is reported as 35%, the Fu (Plasma) is reported as under 1% and the solubility thermodynamic [1] is reported as 8 µM (≈ 2.58 µg/mL). It also gave an IC50 [2] of 0.2 µM, a microsomal CLint at 1 µM [3] of 154 µL/min/mg and an IC50 (Cytochrome P450 1A2) of 0.14 µM. The Papp A→B at 10 µM [4] was 62 nm/s.
`CCCNc1cc(NC(=O)c2ccccn2)cc(C(F)(F)F)c1` gave an IC50 [2] of over 32 µM.
Work on `CCCNc1cc(NC(=O)c2cccnc2)cc(C(F)(F)F)c1` yielded an IC50 [2] of 0.94 µM.
With `CCCNc1cc(NC(=O)c2ccncc2)cc(C(F)(F)F)c1` the IC50 [2] was 2.6 µM.
Work on `CCCNc1cc(NC(=O)c2ccc(F)cc2)cc(C(F)(F)F)c1` yielded an IC50 [2] of 1.4 µM.
Work on `CCCNc1cc(NC(=O)c2ccc(F)c(F)c2)cc(C(F)(F)F)c1` yielded an IC50 [2] of 1.2 µM.
For `CCCNc1cc(NC(=O)c2c(F)cccc2F)cc(C(F)(F)F)c1`, the Fu (Plasma) was under 1%, the solubility thermodynamic [1] was 7 µM (≈ 2.51 µg/mL) and the IC50 [2] was 0.11 µM. The microsomal CLint at 1 µM [3] was 96 µL/min/mg, the IC50 (Cytochrome P450 1A2) was 1.5 µM and the Papp A→B at 10 µM [4] was 27 nm/s.
`CCCNc1cc(N)cc(C(F)(F)F)c1` gave an IC50 [2] of over 32 µM.
Molecule `CCNc1cc(NC(=O)c2c(F)cccc2F)cc(C(F)(F)F)c1` has a Fu (Plasma) of under 1%, a solubility thermodynamic [1] of 5 µM (≈ 1.72 µg/mL) and an IC50 [2] of 0.074 µM. It also gave a microsomal CLint at 1 µM [3] of 115 µL/min/mg.
Work on `CCCN(C)c1cc(NC(=O)c2c(F)cccc2F)cc(C(F)(F)F)c1` yielded an IC50 [2] of over 32 µM.
`CCCOc1cc(NC(=O)c2c(F)cccc2F)cc(C(F)(F)F)c1` showed an IC50 [2] of over 32 µM.
In the case of `CCCNc1cc(C)cc(NC(=O)c2c(F)cccc2F)c1`, the IC50 [2] is reported as 1.9 µM.
